Assay [1] deals with Epidermal growth factor receptor (Homo sapiens) (UniProt P00533). The following applies: A-431, 150 uM.
In the next assay the test system is ANN-1. Briefly: Cytotoxic effect on v-abl transformed murine ANN-1 cells. Format: functional, cell-based. The note with it: Mus musculus. Summed up:
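Abelson virus-transformed ANN-1 murine fibroblasts expressing the gag-abl tyrosine kinase, 2 × 10^4 cells in DMEM with 10% fetal calf serum; compounds in DMF or DMSO, final solvent ≤0.5% v/v. Value is the mean of two determinations.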

Assay [2] concerns HFF. The assay can be described thus: (§1) Inhibition of EGF-induced mitogenesis in human foreskin fibroblasts. Format: functional, cell-based.
Another assay concerns WiDr. The assay can be described thus: Cytotoxic effect on WiDr human colon cells. Format: functional, cell-based.
Another assay deals with NIH3T3. Briefly: Cytotoxic effect on 3T3 cells. In kind it is functional, cell-based. The following applies: Mus musculus. Summed up: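 3T3 parental fibroblasts, 2 × 10^4 cells in DMEM with 10% fetal calf serum; compounds dissolved or suspended in DMF or DMSO, final solvent ≤0.5% v/v. Value is the mean of two determinations.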
Another assay deals with MCF7. The assay can be described thus: Cytotoxic effect on MCF-7 human breast carcinoma cells. Format: functional, cell-based.
Assay [3] deals with HFF. The description is as §1. In kind it is functional, cell-based. This is another data set of the same source.
The subject of assay [4] is HFF. The assay can be described thus: Inhibition of PDGF-induced mitogenesis in human foreskin fibroblasts. Format: functional, cell-based.

Chain of Epidermal growth factor receptor (Homo sapiens) (P00533 whole entry): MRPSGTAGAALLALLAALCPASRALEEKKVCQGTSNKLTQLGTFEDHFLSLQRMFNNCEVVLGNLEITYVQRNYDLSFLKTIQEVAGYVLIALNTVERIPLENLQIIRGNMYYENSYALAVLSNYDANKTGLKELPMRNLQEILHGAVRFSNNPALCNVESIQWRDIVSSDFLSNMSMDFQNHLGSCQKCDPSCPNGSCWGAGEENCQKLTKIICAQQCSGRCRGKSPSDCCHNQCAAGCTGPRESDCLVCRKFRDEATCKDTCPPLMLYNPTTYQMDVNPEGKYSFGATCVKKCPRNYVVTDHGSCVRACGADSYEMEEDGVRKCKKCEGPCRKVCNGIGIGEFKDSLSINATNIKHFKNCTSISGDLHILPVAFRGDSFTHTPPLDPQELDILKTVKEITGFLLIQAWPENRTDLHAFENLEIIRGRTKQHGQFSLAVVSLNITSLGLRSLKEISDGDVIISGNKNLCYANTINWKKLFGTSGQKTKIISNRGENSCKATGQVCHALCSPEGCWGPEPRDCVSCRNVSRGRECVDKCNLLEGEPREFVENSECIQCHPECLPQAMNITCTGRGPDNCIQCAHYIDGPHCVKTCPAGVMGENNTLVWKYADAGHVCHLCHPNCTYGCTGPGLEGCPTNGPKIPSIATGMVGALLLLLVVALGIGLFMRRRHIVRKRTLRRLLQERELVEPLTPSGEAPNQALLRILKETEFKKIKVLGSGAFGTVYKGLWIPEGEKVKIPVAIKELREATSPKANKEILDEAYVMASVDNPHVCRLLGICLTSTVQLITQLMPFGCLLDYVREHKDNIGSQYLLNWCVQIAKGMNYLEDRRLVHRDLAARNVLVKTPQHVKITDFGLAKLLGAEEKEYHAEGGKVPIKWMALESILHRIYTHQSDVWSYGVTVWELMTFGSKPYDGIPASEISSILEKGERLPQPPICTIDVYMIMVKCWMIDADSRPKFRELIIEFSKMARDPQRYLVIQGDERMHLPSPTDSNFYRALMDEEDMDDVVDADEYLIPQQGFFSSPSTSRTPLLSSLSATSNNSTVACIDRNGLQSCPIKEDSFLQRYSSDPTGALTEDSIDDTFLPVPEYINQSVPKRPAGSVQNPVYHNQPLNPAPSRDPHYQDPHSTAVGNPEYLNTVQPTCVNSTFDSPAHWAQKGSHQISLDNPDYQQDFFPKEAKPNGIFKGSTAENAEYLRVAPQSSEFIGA

Regarding `Oc1ccc(-c2nc3ccc(O)cc3s2)cc1`, the inhibition in assay [1] turned out to be 42%. For the same compound, the IC50 is 13.5 µM in the assay on ANN-1; 13 µM in the assay on HFF [2]; 67.2 µM with WiDr; 11 µM in the assay with NIH3T3; 25 µM in the assay on MCF7; 6.5 µM in the assay with HFF [3]. Further, inhibition in the assay on HFF [4] was half-maximal at 14 µM (IC50).

Regarding `O=c1c(-c2ccc(O)cc2)coc2cc(O)cc(O)c12` [GENISTEIN], the IC50 in the assay with ANN-1 came out at 8 µM; with WiDr, 27.7 µM; in the assay on NIH3T3, 24 µM; in the assay with MCF7 it was 15.1 µM.

In the case of `Oc1ccc(-c2nc3c(O)cc(O)cc3s2)cc1`, the IC50 turned out to be 21.5 µM in the assay on ANN-1; 7 µM in the assay on HFF [2]; 31.2 µM in the assay on WiDr; 20 µM in the assay with NIH3T3; 33.3 µM in the assay on MCF7; 16 µM in the assay with HFF [3]. The same compound came in with an IC50 in the assay with HFF [4] of 20 µM.

As to `Oc1cc(O)c2nc(-c3ccc(O)c(O)c3)sc2c1`, the IC50 was 58.5 µM with ANN-1; 7 µM in the assay on HFF [2]; 47.7 µM in the assay on WiDr; 47 µM in the assay with NIH3T3; 41.3 µM with MCF7; 9 µM with HFF [3]. The compound also yielded an IC50 with HFF [4] of 68 µM.

As to `CC/C(=C(/CC)c1ccc(O)cc1)c1ccc(O)cc1` [DIETHYLSTILBESTROL], the IC50 with ANN-1 was 3 µM; in the assay with NIH3T3, 2.5 µM; with MCF7, 5 µM.

The compound `Oc1ccc(-c2nc3cc(O)c(O)cc3s2)cc1O` yielded an inhibition in assay [1] of 38%. The IC50 in the assay with ANN-1 is 32 µM; in the assay with WiDr it was 34.2 µM; with NIH3T3, 56.5 µM; in the assay with MCF7 it was 5.1 µM.

As for `Oc1ccc2nc(-c3ccc(O)c(O)c3)sc2c1`, the IC50 was determined as 5.5 µM with ANN-1, 23 µM in the assay on WiDr, 6 µM with NIH3T3 and 17.6 µM in the assay with MCF7.

With `Oc1ccc(-c2nc3ccccc3s2)cc1`, the IC50 in the assay with ANN-1 was 77 µM; with WiDr, 68.7 µM; with NIH3T3, 71.5 µM; in the assay on MCF7, 27 µM.

`Oc1ccc(-c2nc3cc(O)c(O)cc3s2)cc1`: the IC50 was 9 µM in the assay with ANN-1, 24.7 µM in the assay on WiDr, 13.5 µM in the assay with NIH3T3 and 8.4 µM in the assay on MCF7.

Turning to `Oc1cccc(-c2nc3ccc(O)cc3s2)c1`, the IC50 with ANN-1 turned out to be 17 µM; with WiDr it was 18.3 µM; in the assay on NIH3T3, 30.5 µM; with MCF7, 2.7 µM.

As to `Oc1ccc2nc(-c3ccccc3)sc2c1`, the IC50 was found to be 71 µM with ANN-1, 45.2 µM in the assay on WiDr, 79.5 µM with NIH3T3 and 27.3 µM in the assay with MCF7.

Regarding `O=c1c(O)c(-c2ccc(O)c(O)c2)oc2cc(O)cc(O)c12` [QUERCETIN], the IC50 stood at 32.5 µM with ANN-1; 40.2 µM in the assay with WiDr; 39.5 µM with NIH3T3; 24 µM in the assay with MCF7; 100 µM with HFF [4].

On to `Oc1ccc(-c2nc3cc(O)ccc3s2)cc1`, for which the IC50 with ANN-1 is 25.5 µM; in the assay on WiDr, 62.2 µM; in the assay with NIH3T3 it was 25 µM; in the assay on MCF7, 41.4 µM.

For the origin of these results see ChEMBL document CHEMBL1127530 (J Med Chem, 1994).
